# Source: ChEMBL document CHEMBL4689842, “EUbOPEN Chemogenomics Library wave 1” (2021)
# Tests used:
# Fibroblast = experiment: Incucyte cell viability with human fibroblast; type: toxicity, cell-based; settings: 10 µM, compound concentration 10 uM; also: filed as whole numbers so only -1 and 0 and 1 occur
# HEK-293T = experiment: Multiplex assay against HEK293T; type: toxicity, cell-based; settings: human;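 as to Population Tubulin-Different-Phenotype (%): share of the cells with healthy nuclei that show this phenotype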
# How it was run: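 Tubulin, mitochondrial-mass and membrane-permeability phenotypes are per cents of healthy-nucleus cells. Cells were gated by CellPathfinder machine learning into Hoechst high-intensity objects or normal cells, normal cells into healthy, pyknosed or fragmented nuclei, and pyknosed cells into mitotic or apoptotic. Before that, live cells stained at seeding with Hoechst33342, BioTracker Green Microtubule Cytoskeleton Dye, MitoTracker Red and Annexin V Alexa Fluor 680 were imaged on a CQ1 microscope at 37°C and 5% CO2 after compound addition.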
# [1] = 0 h, replicate number 1, timepoint 0 hours
# [2] = 24 h, replicate number 1, timepoint 24 hours
# [3] = 12 h, 1 µM, compound concentration 1 uM, replicate 1
# [4] = 12 h, 1 µM, compound concentration 1 uM, replicate 2
# [5] = 12 h, 10 µM, compound concentration 10 uM, replicate 1
# [6] = 12 h, 10 µM, compound concentration 10 uM, replicate 2
# [7] = 24 h, 1 µM, compound concentration 1 uM, replicate 1
# [8] = 24 h, 1 µM, compound concentration 1 uM, replicate 2
# [9] = 24 h, 10 µM, compound concentration 10 uM, replicate 1
# [10] = 24 h, 10 µM, compound concentration 10 uM, replicate 2
smiles,measurement,setting,value
NC(=O)c1ccc2nc(-c3ccc(C4(N)CCC4)cc3)c(-c3ccccc3)n2n1 [BAY-1125976],Growth Rate,Fibroblast; [1],1
same,Growth Rate,"Fibroblast; 0 h, replicate number 2, timepoint 0 hours",0
same,Growth Rate,Fibroblast; [2],1
same,Population Apoptotic (%),HEK-293T; [3],22%
same,Population Healthy Nuclei (%),HEK-293T; [3],67%
same,Population Hoechst High Intensity Objects (%),HEK-293T; [3],16%
same,Population Mitochondria Different-Phenotype (%),HEK-293T; [3],12%
same,Population Mitotic Cells (%),HEK-293T; [3],77%
same,Population Normal (%),HEK-293T; [3],83%
same,Population Pyknosed Nuclei (%),HEK-293T; [3],17%
same,Population Tubulin-Different-Phenotype (%),HEK-293T; [3],26%
same,Total Cell Count,HEK-293T; [3],688
same,Population Apoptotic (%),HEK-293T; [4],10%
same,Population Fragmented Nuclei (%),HEK-293T; [4],4%
same,Population Healthy Nuclei (%),HEK-293T; [4],87%
same,Population Hoechst High Intensity Objects (%),HEK-293T; [4],4%
same,Population Mitochondria Different-Phenotype (%),HEK-293T; [4],17%
same,Population Mitotic Cells (%),HEK-293T; [4],89%
same,Population Normal (%),HEK-293T; [4],95%
same,Population Tubulin-Different-Phenotype (%),HEK-293T; [4],38%
same,Total Cell Count,HEK-293T; [4],1223
same,Population Apoptotic (%),HEK-293T; [5],19%
same,Population Fragmented Nuclei (%),HEK-293T; [5],17%
same,Population Healthy Nuclei (%),HEK-293T; [5],62%
same,Population Hoechst High Intensity Objects (%),HEK-293T; [5],15%
same,Population Mitochondria Different-Phenotype (%),HEK-293T; [5],5%
same,Population Mitotic Cells (%),HEK-293T; [5],80%
same,Population Normal (%),HEK-293T; [5],84%
same,Population Pyknosed Nuclei (%),HEK-293T; [5],19%
same,Population Tubulin-Different-Phenotype (%),HEK-293T; [5],5%
same,Total Cell Count,HEK-293T; [5],611
same,Population Apoptotic (%),HEK-293T; [6],12%
same,Population Fragmented Nuclei (%),HEK-293T; [6],7%
same,Population Healthy Nuclei (%),HEK-293T; [6],87%
same,Population Hoechst High Intensity Objects (%),HEK-293T; [6],2%
same,Population Mitochondria Different-Phenotype (%),HEK-293T; [6],8%
same,Population Mitotic Cells (%),HEK-293T; [6],87%
same,Population Normal (%),HEK-293T; [6],97%
same,Population Pyknosed Nuclei (%),HEK-293T; [6],4%
same,Total Cell Count,HEK-293T; [6],1764
same,Population Apoptotic (%),HEK-293T; [7],32%
same,Population Hoechst High Intensity Objects (%),HEK-293T; [7],15%
same,Population Mitochondria Different-Phenotype (%),HEK-293T; [7],9%
same,Population Mitotic Cells (%),HEK-293T; [7],67%
same,Population Normal (%),HEK-293T; [7],84%
same,Population Pyknosed Nuclei (%),HEK-293T; [7],10%
same,Population Tubulin-Different-Phenotype (%),HEK-293T; [7],44%
same,Total Cell Count,HEK-293T; [7],691
same,Population Apoptotic (%),HEK-293T; [8],10%
same,Population Fragmented Nuclei (%),HEK-293T; [8],19%
same,Population Healthy Nuclei (%),HEK-293T; [8],76%
same,Population Hoechst High Intensity Objects (%),HEK-293T; [8],4%
same,Population Mitochondria Different-Phenotype (%),HEK-293T; [8],5%
same,Population Mitotic Cells (%),HEK-293T; [8],89%
same,Population Normal (%),HEK-293T; [8],95%
same,Population Pyknosed Nuclei (%),HEK-293T; [8],3%
same,Population Tubulin-Different-Phenotype (%),HEK-293T; [8],42%
same,Total Cell Count,HEK-293T; [8],1875
same,Population Apoptotic (%),HEK-293T; [9],26%
same,Population Healthy Nuclei (%),HEK-293T; [9],77%
same,Population Hoechst High Intensity Objects (%),HEK-293T; [9],11%
same,Population Mitochondria Different-Phenotype (%),HEK-293T; [9],4%
same,Population Mitotic Cells (%),HEK-293T; [9],73%
same,Population Normal (%),HEK-293T; [9],88%
same,Population Pyknosed Nuclei (%),HEK-293T; [9],8%
same,Population Tubulin-Different-Phenotype (%),HEK-293T; [9],8%
same,Total Cell Count,HEK-293T; [9],699
same,Population Apoptotic (%),HEK-293T; [10],6%
same,Population Fragmented Nuclei (%),HEK-293T; [10],23%
same,Population Healthy Nuclei (%),HEK-293T; [10],74%
same,Population Hoechst High Intensity Objects (%),HEK-293T; [10],3%
same,Population Mitochondria Different-Phenotype (%),HEK-293T; [10],1%
same,Population Mitotic Cells (%),HEK-293T; [10],93%
same,Population Normal (%),HEK-293T; [10],96%
same,Population Pyknosed Nuclei (%),HEK-293T; [10],2%
same,Population Tubulin-Different-Phenotype (%),HEK-293T; [10],6%
same,Total Cell Count,HEK-293T; [10],3086
CC[C@@H]1C(=O)N(C)c2cnc(Nc3ccc(C(=O)NC4CCN(C)CC4)cc3OC)nc2N1C1CCCC1 [BI-2536],Growth Rate,Fibroblast; [1],0
same,Growth Rate,"Fibroblast; 12 h, replicate number 1, timepoint 12 hours",1
same,Growth Rate,"Fibroblast; 18 h, replicate number 1, timepoint 18 hours",0
same,Growth Rate,"Fibroblast; 18 h, replicate number 2, timepoint 18 hours",1
same,Growth Rate,Fibroblast; [2],0
same,Population Apoptotic (%),HEK-293T; [3],15%
same,Population Fragmented Nuclei (%),HEK-293T; [3],15%
same,Population Healthy Nuclei (%),HEK-293T; [3],61%
same,Population Hoechst High Intensity Objects (%),HEK-293T; [3],12%
same,Population Membrane Permeable-Phenotype (%),HEK-293T; [3],12%
same,Population Mitochondria Different-Phenotype (%),HEK-293T; [3],10%
same,Population Mitotic Cells (%),HEK-293T; [3],84%
same,Population Normal (%),HEK-293T; [3],87%
same,Population Pyknosed Nuclei (%),HEK-293T; [3],22%
same,Population Tubulin-Different-Phenotype (%),HEK-293T; [3],14%
same,Total Cell Count,HEK-293T; [3],578
same,Population Apoptotic (%),HEK-293T; [4],12%
same,Population Fragmented Nuclei (%),HEK-293T; [4],3%
same,Population Healthy Nuclei (%),HEK-293T; [4],82%
same,Population Hoechst High Intensity Objects (%),HEK-293T; [4],2%
same,Population Membrane Permeable-Phenotype (%),HEK-293T; [4],7%
same,Population Mitochondria Different-Phenotype (%),HEK-293T; [4],28%
same,Population Mitotic Cells (%),HEK-293T; [4],87%
same,Population Normal (%),HEK-293T; [4],97%
same,Population Pyknosed Nuclei (%),HEK-293T; [4],13%
same,Population Tubulin-Different-Phenotype (%),HEK-293T; [4],41%
same,Total Cell Count,HEK-293T; [4],1166
same,Population Apoptotic (%),HEK-293T; [5],32%
same,Population Fragmented Nuclei (%),HEK-293T; [5],17%
same,Population Healthy Nuclei (%),HEK-293T; [5],59%
same,Population Hoechst High Intensity Objects (%),HEK-293T; [5],11%
same,Population Membrane Permeable-Phenotype (%),HEK-293T; [5],17%
same,Population Mitochondria Different-Phenotype (%),HEK-293T; [5],40%
same,Population Mitotic Cells (%),HEK-293T; [5],67%
same,Population Normal (%),HEK-293T; [5],88%
same,Population Pyknosed Nuclei (%),HEK-293T; [5],23%
same,Population Tubulin-Different-Phenotype (%),HEK-293T; [5],90%
same,Total Cell Count,HEK-293T; [5],497
same,Population Apoptotic (%),HEK-293T; [6],12%
same,Population Fragmented Nuclei (%),HEK-293T; [6],4%
same,Population Healthy Nuclei (%),HEK-293T; [6],81%
same,Population Hoechst High Intensity Objects (%),HEK-293T; [6],3%
same,Population Membrane Permeable-Phenotype (%),HEK-293T; [6],24%
same,Population Mitochondria Different-Phenotype (%),HEK-293T; [6],43%
same,Population Mitotic Cells (%),HEK-293T; [6],87%
same,Population Normal (%),HEK-293T; [6],96%
same,Population Pyknosed Nuclei (%),HEK-293T; [6],13%
same,Population Tubulin-Different-Phenotype (%),HEK-293T; [6],98%
same,Total Cell Count,HEK-293T; [6],911
same,Population Apoptotic (%),HEK-293T; [7],14%
same,Population Fragmented Nuclei (%),HEK-293T; [7],14%
same,Population Healthy Nuclei (%),HEK-293T; [7],62%
same,Population Hoechst High Intensity Objects (%),HEK-293T; [7],12%
same,Population Membrane Permeable-Phenotype (%),HEK-293T; [7],5%
same,Population Mitochondria Different-Phenotype (%),HEK-293T; [7],12%
same,Population Mitotic Cells (%),HEK-293T; [7],85%
same,Population Normal (%),HEK-293T; [7],87%
same,Population Pyknosed Nuclei (%),HEK-293T; [7],23%
same,Population Tubulin-Different-Phenotype (%),HEK-293T; [7],19%
same,Total Cell Count,HEK-293T; [7],553
same,Population Apoptotic (%),HEK-293T; [8],6%
same,Population Fragmented Nuclei (%),HEK-293T; [8],2%
same,Population Healthy Nuclei (%),HEK-293T; [8],66%
same,Population Hoechst High Intensity Objects (%),HEK-293T; [8],4%
same,Population Membrane Permeable-Phenotype (%),HEK-293T; [8],2%
same,Population Mitochondria Different-Phenotype (%),HEK-293T; [8],22%
same,Population Mitotic Cells (%),HEK-293T; [8],93%
same,Population Normal (%),HEK-293T; [8],95%
same,Population Pyknosed Nuclei (%),HEK-293T; [8],31%
same,Population Tubulin-Different-Phenotype (%),HEK-293T; [8],48%
same,Total Cell Count,HEK-293T; [8],1114
same,Population Apoptotic (%),HEK-293T; [9],39%
same,Population Fragmented Nuclei (%),HEK-293T; [9],17%
same,Population Healthy Nuclei (%),HEK-293T; [9],57%
same,Population Hoechst High Intensity Objects (%),HEK-293T; [9],12%
same,Population Membrane Permeable-Phenotype (%),HEK-293T; [9],7%
same,Population Mitochondria Different-Phenotype (%),HEK-293T; [9],80%
same,Population Mitotic Cells (%),HEK-293T; [9],60%
same,Population Normal (%),HEK-293T; [9],87%
same,Population Pyknosed Nuclei (%),HEK-293T; [9],25%
same,Population Tubulin-Different-Phenotype (%),HEK-293T; [9],93%
same,Total Cell Count,HEK-293T; [9],510
same,Population Apoptotic (%),HEK-293T; [10],11%
same,Population Fragmented Nuclei (%),HEK-293T; [10],11%
same,Population Healthy Nuclei (%),HEK-293T; [10],62%
same,Population Hoechst High Intensity Objects (%),HEK-293T; [10],3%
same,Population Membrane Permeable-Phenotype (%),HEK-293T; [10],8%
same,Population Mitochondria Different-Phenotype (%),HEK-293T; [10],59%
same,Population Mitotic Cells (%),HEK-293T; [10],88%
same,Population Normal (%),HEK-293T; [10],96%
same,Population Pyknosed Nuclei (%),HEK-293T; [10],26%
same,Population Tubulin-Different-Phenotype (%),HEK-293T; [10],97%
same,Total Cell Count,HEK-293T; [10],1005
